Bioassay records: PubChem, several laboratories
CCR6 antagonist: blocks CCL20-driven beta-arrestin recruitment at human CCR6; AID 493098; 340,000 compounds, 0.49% hits; inhibition, % at 20 µM; CHO-K1 CCR6 PathHunter beta-arrestin, luminescence, CCL20-stimulated; P51684;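 active means compounds whose inhibition of the agonist-driven luminescence signal at 20 µM reaches about 50%, limit read from the data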;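 further: cells stimulated with CCL20 at 14 nM final; plate controls were DMSO with CCL20 for no effect and DMSO without agonist for full effect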
FXN GAA850 act: activators of GAA850 frataxin (FXN) promoter; HEK293 lucGAA850 FXN promoter luciferase reporter, 24 h; percent of 10 µM SAHA response; activation, % at 6 µM; 360,000 compounds, 0.56% hits;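 active means activation above the average of all compounds screened plus 3 SD, cutoff fixed separately per campaign, cut at about 7.5% in these data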;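 further: 0% = DMSO wells and 100% = 10 µM SAHA wells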
EBI2 antag: blocks human EBI2 receptor beta-arrestin signaling | P32249 | EBI2 beta-arrestin recruitment, luminescence, 7a,25-OHC stimulated | inhibition, % at 5 µM | 360,000 compounds, 0.81% hits | AID 651636; in the data active means inhibition above about 38%;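 further: enzyme fragment complementation signal reports receptor beta-arrestin coupling in cells; 0% = agonist plus DMSO wells and 100% = wells without agonist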
Target sequence (P32249 whole entry, looked up, the tested form may be a part): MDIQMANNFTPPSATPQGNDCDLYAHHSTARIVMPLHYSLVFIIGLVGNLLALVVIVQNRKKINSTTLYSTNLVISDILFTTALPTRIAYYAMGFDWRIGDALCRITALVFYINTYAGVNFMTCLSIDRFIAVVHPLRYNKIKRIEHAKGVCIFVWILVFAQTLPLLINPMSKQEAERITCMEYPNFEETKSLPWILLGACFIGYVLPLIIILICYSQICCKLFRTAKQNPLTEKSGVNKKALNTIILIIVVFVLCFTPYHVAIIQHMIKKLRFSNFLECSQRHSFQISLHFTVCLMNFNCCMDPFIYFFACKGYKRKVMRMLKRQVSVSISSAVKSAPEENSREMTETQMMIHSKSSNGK
CXCR6 block: CXCR6 (human) receptor inhibition | CHO-K1 PathHunter CXCR6 beta-arrestin, luminescence | O00574 | 360,000 compounds, 0.36% hits | inhibition, % at 20 µM; in the data active means inhibition above about 34%, passing the limit was not always enough;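 further: antagonist mode with CXCL16 agonist at 10 nM final; 0% = 10 nM CXCL16 with DMSO and 100% = unstimulated wells without agonist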
APJ ag: activates the human apelin receptor APJ. P35414. CHO-K1 APJ PathHunter beta-arrestin, luminescence; 0% DMSO wells, 100% apelin. activation, % at 20 µM. 330,000 compounds, 0.11% hits. AID 2520;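 active means activation more than six SD over the plate average, tested at 20 µM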;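 further: 0% = DMSO alone and 100% = apelin-13 at 10 nM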
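Incubation: overnight seeding, 90 min compound at 25 °C, 1 h detection; test system: PathHunter CHO-K1 APJ (AGTRL-1) beta-arrestin reporter cells; amount: 1000 cells/well; doses: one dose, 20 µM compound, 1% DMSO; measured by: beta-gal luminescence; measure: agonist-driven arrestin binding to APJ; benchmarks: negative DMSO alone, positive Apelin-13 at 10 nM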
APJ antag: antagonists of human APJ apelin receptor. P35414. CHO-K1 APJ beta-arrestin complementation, luminescence. inhibition, % at 20 µM. 330,000 compounds, 0.32% hits;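 active means inhibition above about 40% at 20 µM, limit read from the data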;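 further: cells challenged with 10 nM apelin-13 agonist together with compound; plate controls were apelin-13 plus DMSO wells for no effect and DMSO wells lacking apelin-13 for full effect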
EBI2 antag conf: EBI2 (human) antagonism, single concentration confirmation; EBI2 beta-arrestin luminescence, 7a,25-OHC antagonism; 2,400 compounds, 29% hits; shares compounds with EBI2 antag; inhibition, % at 5 µM;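 active means inhibition of at least 50%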
EBI2 ag: EBI2 agonism counter-screen. shares compounds with EBI2 antag. EBI2-expressing cells, agonist mode, luminescence, 60 min; 0% vehicle, 100% 7α,25-dihydroxycholesterol control. activation, % at 5 µM. 2,400 tested, under 10 active. AID 652000;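 active means activation of at least 50%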
bGal counter: counter-screen for EBI2 antagonists: E. coli beta-galactosidase inhibition. shares compounds with EBI2 antag. purified beta-galactosidase, luminescent Galacton Star, 15 min. inhibition, % at 5 µM. 2,400 compounds, 1% hits;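 active means replicate-average signal at least 3 plate SD below neutral wells, shown as high inhibition, flagging enzyme-inhibiting false positives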;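 further: 0% = DMSO wells with enzyme and 100% = wells lacking enzyme; higher means stronger loss of beta-gal luminescence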
* = called active by the depositor; . = no result given. Compounds with a hit are over-represented: about 2% of the library has one in this group of screens.

SMILES	CCR6 antagonist	FXN GAA850 act	EBI2 antag	CXCR6 block	APJ ag	APJ antag	EBI2 antag conf	EBI2 ag	bGal counter
Nc1nonc1-n1nnc(C(=O)N/N=C/c2ccccc2F)c1-c1cccs1	-10	0	-2	0	2	4	.	.	.
CC(NC(=O)C1CCC1)c1ccc(Cl)cc1 (centres undefined)	7	0	-8	-2	-4	-4	.	.	.
CC1=C/C(=N\NC(=S)Nc2cccnc2)CC(C)(C)C1	46	3	39*	11	.	.	78*	-2	-9
CN(C)c1ccc(NC(=O)CN2CCN(S(=O)(=O)c3cc(Cl)ccc3Cl)CC2)cc1	-3	1	64*	5	-3	9	41	-1	-12
CNS(=O)(=O)c1ccc(C(=O)NCC(=O)NC(C)c2cccs2)cc1 (centres undefined)	-11	-2	2	-1	-3	9	.	.	.
CC(=O)c1cc(Cl)ccc1OCC(=O)NC1CCCC1	10	2	6	4	-7	16	.	.	.
O=C(NCc1ccccc1)c1ccc(CN2CCC(Cc3ccccc3)CC2)cc1	8	-3	50*	5	-4	1	19	0	0
Cc1cnc(-c2nc3ccccc3n2C(C(=O)NC(C)(C)C)c2ccncc2)cn1 (centres undefined)	.	.	2	.	.	.	.	.	.
CCOc1ccc(/C=N/NC(=O)Nc2ccccc2)cc1	-12	4	18	5	-1	14	.	.	.
Cc1cc(Cl)c2oc(C(=O)N3CCN(c4cccc(C)n4)CC3)c(C)c2c1	-5	1	2	-5	-3	5	.	.	.
CCN1/C(=C/C=C/C=C/c2sc3ccccc3[n+]2CC)Sc2ccccc21	.	.	.	.	0	37	.	.	.
COc1ccc(OCc2nnc(SC(C)C(=O)Nc3ccc(N4CCOCC4)cc3)n2C)cc1 (centres undefined)	-22	0	2	-4	.	.	.	.	.
CC(C)CNC(=O)C1(C)CCN1C(=O)c1ccc(C(C)(C)C)cc1 (centres undefined)	.	-1	-6	-5	.	.	.	.	.
CCN(C(=O)c1ccco1)c1nnc(-c2cccnc2)s1	3	5	-7	-6	0	-3	.	.	.
Cc1ccc(OCC(=O)N2CCN(C(=O)c3ccncc3)CC2)cc1	-6	1	44*	-2	-1	2	27	2	4
Cc1ccc(C2=CN(Cc3ccccc3)CCC2=O)cc1	16	0	44*	-4	-2	-1	25	2	4
C(=C\c1ccccc1)/CN1CCN(C(c2cccc3ccccc23)c2nnnn2-c2ccc3c(c2)OCCO3)CC1 (centres undefined)	.	.	55*	6	.	.	22	0	-18
COCCOC(=O)c1c(NC(=O)CN(C)c2ccccc2)sc(C(N)=O)c1C	1	1	88*	7	-3	-3	54*	3	11
Cc1ccc(C)c(S(=O)(=O)N2CCN(CC(=O)Nc3ccc4c(c3)CCC4)CC2)c1	13	-2	47*	-1	-4	-9	29	1	5
Cc1ccc2nc(CN(C)C(=O)[C@H]3O[C@@H](n4ccc(N)nc4=O)[C@H](O)[C@@H]3O)[nH]c2c1	.	.	-15	-4	.	.	.	.	.
C(=N\N(c1ccccc1)c1ccccc1)/c1ccc(N2CCOCC2)s1	14	2	56*	4	-6	1	20	2	4
Cc1nc(N2CCN(Cc3ccc4c(c3)OCO4)CC2)c2oc3ccccc3c2n1	7	-5	24	-2	.	.	.	.	.
CCOc1ccc(OCC)c(NC(=O)CN(c2ccc(C)cc2)S(=O)(=O)c2c(C)noc2C)c1	19	0	72*	9	-4	-4	34	0	2
Cc1ccc(/C=N/NC(=S)NC2CCS(=O)(=O)C2)cc1 (centres undefined)	1	-2	44*	-8	4	17	44	1	7
COC(=O)c1cc(=O)n(CCc2ccc(OC)cc2)c(=Nc2ccc(F)c(Cl)c2)s1	14	2	66*	8	-5	5	41	-1	7
SMILES	CCR6 antagonist	FXN GAA850 act	EBI2 antag	CXCR6 block	APJ ag	APJ antag	EBI2 antag conf	EBI2 ag	bGal counter
CC1CC(C)CN(c2ccc([N+](=O)[O-])cc2-c2nn[nH]n2)C1 (centres undefined)	27	-2	74*	13	-2	1	51*	0	15
CCCCN(Cc1ccco1)C(=O)Cn1ncc2c(=O)oc3ccc(C)cc3c21	12	-1	86*	-5	0	-13	49	1	3
O=C(NCCCn1ccnc1)c1ccc(COc2ccccc2)o1	9	-4	-11	3	2	5	.	.	.
CC(=O)NC(c1ccccc1)c1nc(-c2ccc(F)c(Cl)c2)cs1 (centres undefined)	.	3	14	3	.	.	.	.	.
COc1ccc(C(O)c2nc(-c3cnn(C)c3)cs2)cc1 (centres undefined)	.	3	5	-11	.	.	.	.	.
COc1ccc(CCNC(=O)COc2ccc(N(C)S(=O)(=O)c3ccc(Cl)cc3)cc2)cc1	7	-1	63*	9	.	.	34	-1	-14
O=C(c1ccc(Cl)cc1)N1CCN(S(=O)(=O)/C=C/c2ccccc2)CC1	28	0	92*	-6	-3	0	67*	3	8
CCOc1ccc(NC(=O)CN2CCN(C3c4ccccc4-c4ccccc43)CC2)cc1	4	0	68*	-7	-4	2	49	0	3
O=C(NNC(=S)Nc1ccc(F)cc1)c1cccc([N+](=O)[O-])c1	-5	2	8	-2	2	16	.	.	.
COc1ccc(-n2cc(-c3ccccc3)[nH]c2=S)cc1	9	1	74*	-10	5	-19	48	-1	-14
CCOC(=O)/C(=C\c1ccc(N2CCC(c3ccccc3)=N2)cc1)C(C)=O	18	-15	48*	11	.	.	53*	0	3
O=C(NCc1cc(Cl)cc(Cl)c1)c1csc([C@@H]2C[C@H](O)[C@@H](CO)O2)n1	.	0	4	-2	.	.	.	.	.
COc1ccc(CCC(=O)N2CCN(C(=O)c3ccccc3)CC2)cc1	0	0	55*	9	1	14	40	2	-1
